Here are results for five compounds from article PMC10016935 (RSC Advances, 2023).

For orientation: EC50 means the midpoint of the concentration-response curve. By CC50 is commonly meant the concentration at which the toxic effect on the cells reaches its halfway point.

Data set [1] relates to HSV-1. Briefly: HSV replication inhibition assay, HSV-1 in Vero cells. It is filed as cell-based, herpes simplex virus-1. The conditions noted are these: for Selectivity CC50/EC50: Vero CC50 / HSV-1 EC50; for EC50: read-out: HSV-1 EC50 (μM) ± SD. The method, boiled down:
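Confluent Vero monolayers (24-well) got compound in PBS with 2% newborn calf serum and 2 mM L-glutamine, in duplicate, plus clinical-isolate virus at 2 × 10^4 PFU per well, for 1 h at 37 °C. Washed, then compound in DMEM for 24 h. Non-toxic wells (phase-contrast check) were titred by plaque assay (methanol, Giemsa). EC50 used serial dilutions in 96-well format, three-parameter fit, bottom zero.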

For a further data set, the system named is Vero cells. Briefly: Cytotoxicity assay. Conditions: read-out: Vero CC50 (μM) ± SD, 48 h, MTS, 2 to 4 independent runs. It is filed as cell-based. An outline of the steps: (§1)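 Vero cells in 96-well plates in DMEM with 3% bovine growth serum and 3% newborn calf serum. Serial compound dilutions in medium with 1% DMSO were added 24 h after plating, in duplicate. After 24 or 48 h, MTS was added for 90 min and A490 read. CC50 came from a four-parameter variable-slope fit with bottom fixed at zero.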

The nature of the next data set: Cytotoxicity assay. Type of data set: cell-based. The conditions noted are these: African green monkey, Vero cells. An outline of the steps:
as §1

The subject of data set [2] is mutant of HSV-1 resistant to acyclovir (TK−). Briefly: Replication inhibition of acyclovir-resistant HSV-1 mutant. The conditions noted are these: Fig. 2C. Type of data set: cell-based, herpes simplex virus-1.
In data set [3] the test system is HSV-1. Conditions: read-out: EC50 HSV-1; cell-based antiviral activity; cited from earlier work.
In the next data set the test system is HSV-2. Conditions: read-out: EC50 HSV-2; cell-based antiviral activity; cited from earlier work.

Read-outs that look alike come from different tables or passages of the source.

Take `Cc1cc(O)c(=O)c(O)cc1C(=O)NCC1(c2ccc(C(C)C)cc2)CCCC1` [compound 65, Dihydroxy-N-((1-(4-isopropylphenyl)cyclopentyl)methyl)-2-methyl-5-oxocyclohepta-1,3,6-triene-1-carboxamide]: in the data set with HSV-1 [1], the “Selectivity CC50/EC50” value was found to be 302. Besides, the EC50 in the data set with HSV-1 [1] (Vero cells, 3 to 4 independent runs) worked out at 0.306 ± 0.016 µM. The CC50 in the data set with Vero cells stood at 92.5 ± 7.5 µM.
Regarding `Cc1cc(O)c(=O)c(O)cc1C(=O)N1CCc2cc(C3CCCCC3)ccc2C1` [compound 64, 4-(6-Cyclohexyl-1,2,3,4-tetrahydroisoquinoline-2-carbonyl)-2,7-dihydroxy-5-methylcyclohepta-2,4,6-trien-1-one], the EC50 in the data set on HSV-1 [1] (Human alphaherpesvirus 1, Vero) was 0.072 ± 0.021 µM. The “Selectivity CC50/EC50” value in the data set on HSV-1 [1] (listed as C00065) is 1050. In the data set “Cytotoxicity assay”, this compound registered a CC50 at 48 h of 75700 ± 5300 nM.
Take `Cc1cc(O)c(=O)c(O)cc1C(=O)N1CCC2(CC1)C1CC3CC(C1)CC2C3` [compound 66, 2,7-Dihydroxy-4-methyl-5-(spiro[adamantane-2,4′-piperidine]-1′-carbonyl)cyclohepta-2,4,6-trien-1-one]: the concentration for a half-maximal effect (EC50) in the data set with HSV-1 [1] (Human alphaherpesvirus 1, Vero) came to 0.296 ± 0.054 µM. In addition, half-maximal cytotoxicity in the data set “Cytotoxicity assay” (CC50 at 48 h) was put at 23700 ± 3800 nM.
For `Cc1cc(O)c(=O)c(O)cc1C(=O)Nc1ccc2ccc3cccc4ccc1c2c34` [compound 63, 4,6-Dihydroxy-2-methyl-5-oxo-N-(pyren-1-yl)cyclohepta-1,3,6-triene-1-carboxamide], in that order: 0.244 ± 0.097 µM and 74200 ± 8700 nM.
In the case of `Nc1nc2c(ncn2COCCO)c(=O)[nH]1` [acyclovir], the “inhibition of wild-type HSV-1” value in the data set with HSV-1 [1] (wild-type virus, Fig. 2C) is “inhibited only the wild-type virus”. The “inhibition of ACV-resistant HSV-1” value in data set [2] was “inhibited only the wild-type virus”. Further, the EC50 in the data set on HSV-1 [3] was 170 nM; with HSV-2, 1400 nM.
